Converted amounts (≈) assume the structure as drawn.
Legend:
Staphylococcus aureus = assay: Antibacterial activity against gram positive bacteria Staphylococcus aureus was determined by twofold Micro-broth dilution assay; assay type: functional, organism-based
Method in brief: (§1)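 Broth microdilution with two-fold serial dilutions of compound added to pre-inoculated microtitre plates. Inoculum diluted in phosphate-buffered saline to 10^6 cfu/mL, then plated at a final 10^3 cells per 150 µL medium. Controls were medium plus inoculum and a solvent control at the highest-concentration solvent level. Plates incubated at 37 °C and read by OD at 600 nm. IC50 is the concentration giving 50% of control-inoculum growth.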

Sporothrix schenckii [1] = assay: Antifungal activity against Sporothrix schenck ii was determined by twofold Micro-broth dilution assay; assay type: functional, organism-based
Method in brief: (§2)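 Fungal strains tested by two-fold serial broth microdilution in microtitre plates. Cells diluted in phosphate-buffered saline to 10^6 cfu/mL and inoculated at a final 10^3 cells per 150 µL medium. Medium/inoculum and solvent controls were included. Incubation at 28 °C, then OD read at 600 nm. IC50 is the concentration at which growth is 50% of the control inoculum.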

Aspergillus flavus = assay: Antifungal activity against Aspergillus flavus was determined by twofold Micro-broth dilution assay; assay type: functional, organism-based; method in brief: as §2
Klebsiella aerogenes = assay: Antibacterial activity against gram negative bacteria Enterobacter aerogens was determined by twofold Micro-broth dilution assay; assay type: functional, organism-based; method in brief: as §1
Shigella flexneri = assay: Antibacterial activity against gram negative bacteria Shigella flexenerii was determined by twofold Micro-broth dilution assay; assay type: functional, organism-based; method in brief: as §1
Streptococcus mutans = assay: Antibacterial activity against gram positive bacteria Streptococcus mutans was determined by twofold Micro-broth dilution assay; assay type: functional, organism-based; method in brief: as §1
Enterococcus faecalis = assay: Antibacterial activity against gram positive bacteria Enterococcus faecalis was determined by twofold Micro-broth dilution assay; assay type: functional, organism-based; method in brief: as §1
Aspergillus niger = assay: Antifungal activity against Aspergillus niger was determined by twofold Micro-broth dilution assay; assay type: functional, organism-based; method in brief: as §2
Salmonella typhimurium = assay: Antibacterial activity against gram negative bacteria Salmonella Typhimurium was determined by twofold Micro-broth dilution assay; assay type: functional, organism-based, Salmonella enterica subsp. enterica serovar Typhimurium; settings: Salmonella enterica; method in brief: as §1
Escherichia coli = assay: Antibacterial activity against gram negative bacteria Escherichia coli was determined by twofold Micro-broth dilution assay; assay type: functional, organism-based; method in brief: as §1
Trichophyton rubrum = assay: Antifungal activity against Trichophyton rubrum was determined by twofold Micro-broth dilution assay; assay type: functional, organism-based; method in brief: as §2
Candida albicans = assay: Antifungal activity against Candida albicans was determined by twofold Micro-broth dilution assay; assay type: functional, organism-based; method in brief: as §2
Histoplasma capsulatum = assay: Antifungal activity against Histoplasma capsulatum was determined by twofold Micro-broth dilution assay; assay type: functional, organism-based
Method in brief: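 Fungal broth microdilution. Cells were diluted to 10^6 cfu/mL in phosphate-buffered saline and seeded at a final 10^3 cells per well. Two-fold serial compound dilutions were added. Plates carried inoculum-only and solvent controls, the solvent matched to the highest concentration. After incubation at 28 °C, OD was read at 600 nm. IC50 is the concentration where growth is 50% of control.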

Cryptococcus neoformans = assay: Antifungal activity against Cryptococcus neoformans was determined by twofold Micro-broth dilution assay; assay type: functional, organism-based; method in brief: as §2
Salmonella typhi = assay: Antibacterial activity against gram negative bacteria Salmonella typhi was determined by twofold Micro-broth dilution assay; assay type: functional, organism-based, Salmonella enterica subsp. enterica serovar Typhi; settings: Salmonella enterica
Nannizzia gypsea [2] = assay: Antifungal activity against Microsporum gypseum was determined by twofold Micro-broth dilution assay; assay type: functional, organism-based; method in brief: as §2
[3] = test system: Staphylococcus epidermidis; assay: Antibacterial activity against gram positive bacteria Staphylococcus epidermidis was determined by twofold Micro-broth dilution assay; assay type: functional, organism-based; method in brief: as §1
Nannizzia gypsea [4] = assay: Antifungal activity against Microsporum gypseum was determined by twofold Micro-broth dilution assay; No data; assay type: functional, organism-based; method in brief: as §2
Sporothrix schenckii [5] = assay: Antifungal activity against Sporothrix schenck ii was determined by twofold Micro-broth dilution assay; No data; assay type: functional, organism-based; method in brief: as §2
[6] = Sporothrix schenckii, read-out: IC50
[7] = Aspergillus flavus, read-out: IC50
[8] = Aspergillus niger, read-out: IC50
[9] = Trichophyton rubrum, read-out: IC50
[10] = Candida albicans, read-out: IC50
[11] = Nannizzia gypsea, read-out: IC50

Row | Molecule | IC50 (Staphylococcus aureus) [µg/mL] | IC50 (Sporothrix schenckii [1]; [6]) [µg/mL] | IC50 (Aspergillus flavus; [7]) [µg/mL] | IC50 (Klebsiella aerogenes) [µg/mL] | IC50 (Shigella flexneri) [µg/mL] | IC50 (Streptococcus mutans) [µg/mL] | IC50 (Enterococcus faecalis) [µg/mL] | IC50 (Aspergillus niger; [8]) [µg/mL] | IC50 (Salmonella typhimurium) [µg/mL] | IC50 (Escherichia coli) [µg/mL] | IC50 (Trichophyton rubrum; [9]) [µg/mL] | IC50 (Candida albicans; [10]) [µg/mL] | IC50 (Histoplasma capsulatum) [µg/mL] | IC50 (Cryptococcus neoformans) [µg/mL] | IC50 (Salmonella typhi) [µg/mL] | IC50 (Nannizzia gypsea [2]; [11]) [µg/mL] | IC50 [3] [µg/mL] | further results
1 | C[C@H](CCC(=O)N[C@@H](CO)[C@@H](O)c1ccccc1)[C@H]1CC[C@H]2[C@@H]3CC[C@@H]4C[C@H](O)CC[C@]4(C)[C@H]3C[C@H](O)[C@]12C | > 250 | > 250 | > 250 | > 250 | > 250 | 60 (≈ 111 µM) | > 250 | > 250 | > 250 | > 250 | > 250 | > 250 | > 250 | 62.5 (≈ 115 µM) | > 250 | > 250 | 220 (≈ 406 µM) | 
2 | C[C@H](CCC(=O)N[C@@H](CO)[C@@H](O)c1ccc([N+](=O)[O-])cc1)[C@H]1CC[C@H]2[C@@H]3CC[C@@H]4C[C@H](O)CC[C@]4(C)[C@H]3C[C@H](O)[C@]12C | > 250 | > 250 | > 250 | > 250 | > 250 | 30 (≈ 51.1 µM) | 10 (≈ 17 µM) | > 250 | > 250 | > 250 | > 250 | > 250 | > 250 | > 250 | > 250 | > 250 | > 250 | 
3 | C[C@H](CCC(=O)N[C@H](CO)[C@H](O)c1ccccc1)[C@H]1CC[C@H]2[C@@H]3C(O)C[C@@H]4C[C@H](O)CC[C@]4(C)[C@H]3C[C@H](O)[C@]12C (stereo partly specified) | > 250 | > 250 | > 250 | > 250 | > 250 | 40 (≈ 71.7 µM) | 60 (≈ 108 µM) | > 250 | > 250 | > 250 | > 250 | > 250 | > 250 | > 250 | > 250 | > 250 | 40 (≈ 71.7 µM) | 
4 | C[C@H](CCC(=O)N[C@H](CO)[C@H](O)c1ccccc1)[C@H]1CC[C@H]2[C@@H]3CC[C@@H]4C[C@H](O)CC[C@]4(C)[C@H]3C[C@H](O)[C@]12C | 40 (≈ 73.8 µM) | > 250 | > 250 | > 250 | > 250 | 25 (≈ 46.1 µM) | 60 (≈ 111 µM) | > 250 | > 250 | > 250 | > 250 | > 250 | > 250 | > 250 | > 250 | > 250 | 40 (≈ 73.8 µM) | 
5 | C[C@H](CCC(=O)N[C@@H](CO)[C@@H](O)c1ccc([N+](=O)[O-])cc1)[C@H]1CC[C@H]2[C@@H]3C(O)C[C@@H]4C[C@H](O)CC[C@]4(C)[C@H]3C[C@H](O)[C@]12C (stereo partly specified) | 75 (≈ 124 µM) | > 250 | > 250 | > 250 | > 250 | 40 (≈ 66.4 µM) | > 250 | > 250 | > 250 | > 250 | > 250 | > 250 | > 250 | > 250 | > 250 | > 250 | > 250 | 
6 | C[C@H](CCC(=O)N[C@H](CO)[C@H](O)c1ccc([N+](=O)[O-])cc1)[C@H]1CC[C@H]2[C@@H]3CC[C@@H]4C[C@H](O)CC[C@]4(C)[C@H]3C[C@H](O)[C@]12C | 7.5 (≈ 12.8 µM) | > 250 | > 250 | > 250 | > 250 | 4 (≈ 6.82 µM) | 15 (≈ 25.6 µM) | > 250 | > 250 | > 250 | > 250 | > 250 | > 250 | > 250 | > 250 | > 250 | 7.5 (≈ 12.8 µM) | 
7 | C[C@H](CCC(=O)N[C@@H](CO)[C@@H](O)c1ccccc1)[C@H]1CC[C@H]2[C@@H]3C(O)C[C@@H]4C[C@H](O)CC[C@]4(C)[C@H]3C[C@H](O)[C@]12C (stereo partly specified) | > 250 | > 250 | > 250 | > 250 | > 250 | 60 (≈ 108 µM) | 40 (≈ 71.7 µM) | > 250 | > 250 | > 250 | > 250 | > 250 | > 250 | > 250 | > 250 | > 250 | 20 (≈ 35.9 µM) | 
8 | C[C@H](CCC(=O)N[C@H](CO)[C@H](O)c1ccc([N+](=O)[O-])cc1)[C@H]1CC[C@H]2[C@@H]3C(O)C[C@@H]4C[C@H](O)CC[C@]4(C)[C@H]3C[C@H](O)[C@]12C (stereo partly specified) | 75 (≈ 124 µM) | > 250 | > 250 | > 250 | > 250 | 6 (≈ 9.95 µM) | 60 (≈ 99.5 µM) | > 250 | > 250 | > 250 | > 250 | > 250 | > 250 | > 250 | > 250 | > 250 | 100 (≈ 166 µM) | 
9 | C[C@@H]1[C@H](O)[C@@H](C)/C=C/C=C/C=C/C=C/C=C/C=C/C=C/[C@H](O[C@@H]2O[C@H](C)[C@@H](O)[C@H](N)[C@@H]2O)C[C@@H]2O[C@](O)(C[C@@H](O)C[C@@H](O)[C@H](O)CC[C@@H](O)C[C@@H](O)CC(=O)O[C@H]1C)C[C@H](O)[C@H]2C(=O)O [AMPHOTERICIN B] |  |  | 5 (≈ 5.41 µM) |  |  |  |  | 2.5 (≈ 2.71 µM) |  |  | 2.5 (≈ 2.71 µM) | 0.0625 (≈ 0.0676 µM) |  |  |  |  |  | IC50 (Nannizzia gypsea [4]): 2.5 µg/mL (≈ 2.71 µM); IC50 (Sporothrix schenckii [5]): 5 µg/mL (≈ 5.41 µM)
10 | Clc1ccccc1C(c1ccccc1)(c1ccccc1)n1ccnc1 [CLOTRIMAZOLE] |  | 0.0312 (≈ 0.0906 µM) | 0.5 (≈ 1.45 µM) |  |  |  |  | 5 (≈ 14.5 µM) |  |  | 0.625 (≈ 1.81 µM) | 0.0312 (≈ 0.0906 µM) |  |  |  | 0.625 (≈ 1.81 µM) |  | 
11 | CN[C@@H]1[C@H](O[C@H]2[C@H](O[C@H]3[C@H](O)[C@@H](O)[C@H](N=C(N)N)[C@@H](O)[C@@H]3N=C(N)N)O[C@@H](C)[C@]2(O)C=O)O[C@@H](CO)[C@H](O)[C@H]1O [STREPTOMYCIN] | 0.3 (≈ 0.516 µM) |  |  | 1.25 (≈ 2.15 µM) | 1.25 (≈ 2.15 µM) | 0.12 (≈ 0.206 µM) | 1.25 (≈ 2.15 µM) |  | 1.25 (≈ 2.15 µM) | 1.25 (≈ 2.15 µM) |  |  |  |  |  |  | 0.12 (≈ 0.206 µM) | 
12 | CN[C@H](CC(C)C)C(=O)N[C@H]1C(=O)N[C@@H](CC(N)=O)C(=O)N[C@H]2C(=O)N[C@H]3C(=O)N[C@H](C(=O)N[C@H](C(=O)O)c4cc(O)cc(O)c4-c4cc3ccc4O)[C@H](O)c3ccc(c(Cl)c3)Oc3cc2cc(c3O[C@@H]2O[C@H](CO)[C@@H](O)[C@H](O)[C@H]2O[C@H]2C[C@](C)(N)[C@H](O)[C@H](C)O2)Oc2ccc(cc2Cl)[C@H]1O [VANCOMYCIN] | 0.12 (≈ 0.0828 µM) |  |  | > 250 | > 250 | 0.12 (≈ 0.0828 µM) | 0.06 (≈ 0.0414 µM) |  | > 250 | > 250 |  |  |  |  | > 250 |  | 0.3 (≈ 0.207 µM) | 
13 | NYSTATIN |  |  |  |  |  |  |  |  |  |  |  |  |  |  |  |  |  | IC50 (Sporothrix schenckii [1]): 3.125 µg/mL; IC50 (Aspergillus flavus): 2.5 µg/mL; IC50 (Aspergillus niger): 2.5 µg/mL; IC50 (Trichophyton rubrum): 2.5 µg/mL; IC50 (Candida albicans): 0.25 µg/mL; IC50 (Nannizzia gypsea [2]): 3.125 µg/mL
